For assay [1], the target named is T1, GABA-A receptor; alpha-1/beta-2/gamma-2 (Rattus norvegicus) (UniProt P18508+P62813+P63138). The assay is described as follows: In vitro current effect against rat GABA receptor alpha-1-beta-2-gamma-2 subunits expressed in Xenopus laevis oocytes at 10 uM (ratio +/- compound). It counts as cell-based. The note with it: Oocyte. In short, it runs like this:
(§1)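 Two-electrode voltage clamp at -70 mV, 2–5 days after injecting rat α1, β2 and γ2L cRNA (20–40 ng total, equal parts) into defolliculated stage V–VI oocytes held at 18 °C in ND96. Compound was co-applied with 2 μM GABA for 20 s and peak current measured. Value is the ratio of current with/without compound, from at least four oocytes.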

In assay [2] the target is T1, GABA-A receptor; alpha-1/beta-2/gamma-2 (Rattus norvegicus). The assay is described as follows: In vitro current effect against rat GABA receptor alpha-1-beta-2-gamma-2 subunits expressed in Xenopus laevis oocytes at 0.1 uM (ratio +/- compound). It counts as cell-based. The note with it: Oocyte. In short, it runs like this:
as §1

Assay [3] deals with GABA-A receptor; anion channel. The experiment in a line: Non-competitive displacement of [35S]TBPS from picrotoxin binding site found in heterogeneous Gamma-aminobutyric acid A receptor in rat brain membranes. It counts as cell membranes. In short, it runs like this: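 Rat brain membranes (washed P2, 0.5 mg/mL final protein) incubated 2 h at room temperature with 5 μM GABA, 2 nM [35S]TBPS and steroid from DMSO (final 1 nM–10 μM) in 200 mM NaCl/50 mM potassium phosphate, pH 7.4. Nonspecific binding defined with 200 μM picrotoxinin. Filtration, scintillation counting, Hill fit for IC50. Triplicate points, two or three curves per steroid.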
On the technique in general: Displacement assays read how much labelled ligand stays bound in the presence of the test substance.

The nature of assay [4]: Hill coefficient for loss of swimming response. It counts as functional. In short, it runs like this:
(§2)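 Groups of 10 early pre-limb-bud X. laevis tadpoles were placed in 100 mL oxygenated Ringer's containing compound at various concentrations. Compound came from a 10 mM DMSO stock, about 0.1% DMSO final. Loss of righting and loss of swimming responses were scored. EC50 and Hill coefficient n were taken from a Hill equation fit.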

Assay [5] can be described thus: Loss of swimming behavior in Xenopus laevis tadpole. It counts as functional, frog. Particulars: Amphibia, read-out: ED50 (the source's name). The essentials:
as §2

A short description of assay [6]: Hill coefficient for loss of righting response. The class given is functional. The essentials:
as §2

The target in assay [7] is T1, GABA-A receptor; alpha-1/beta-2/gamma-2 (Rattus norvegicus). The experiment in a line: In vitro current effect against rat GABA receptor alpha-1-beta-2-gamma-2 subunits expressed in Xenopus laevis oocytes at 1 uM (ratio +/- compound). It counts as cell-based. Particulars: Oocyte. The essentials: as §1
Assay [8] in a line: Hill coefficient for displacement of [35S]TBPS. It counts as functional. In short, it runs like this:
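Rat brain membrane P2 fraction washed three times in 200 mM NaCl / 50 mM potassium phosphate, pH 7.4. Assay used 0.5 mg/mL protein, 5 μM GABA, 2 nM [35S]TBPS and steroid at 1 nM–10 μM final (0.5% DMSO), 2 h at room temperature, then filtration and scintillation counting. Nonspecific binding was taken with 200 μM picrotoxinin. Triplicate points, 2–3 curves per steroid; Hill equation fit gives n.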

Assay [9] deals with T1, GABA-A receptor; alpha-1/beta-2/gamma-2 (Rattus norvegicus). The experiment in a line: In vitro direct current effect against rat GABA receptor alpha-1-beta-2-gamma-2 subunits expressed in Xenopus laevis oocytes at 10 uM (ratio +/- compound, without GABA). The class given is cell-based. Particulars: Oocyte. In short, it runs like this: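 Same oocyte α1β2γ2L voltage-clamp setup at -70 mV, with peak current over 20 s applications. Compound was applied at 10 μM without GABA. Directly gated current is expressed as a ratio to the current evoked by 2 μM GABA, from at least four oocytes.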

Assay [10] in a line: Loss of righting reflex in Xenopus laevis tadpole. The note with it: Amphibia, read-out: ED50 (the source's name). It counts as functional, frog. In short, it runs like this:
as §2

What is called IC50 is the concentration that gives 50% inhibition. As for `C[C@]12CC[C@@H](O)C[C@@H]1CC[C@H]1[C@@H]3CCC4C=CC(=O)C[C@@]43CC[C@@H]12` (stereo partly drawn), the Ratio in [1] is 16.6; in [2], 1.59; in assay [7] it was 5.53; in [9], 0.35. For the same compound, the half-inhibitory concentration (IC50) in [3] was found to be 0.243 µM. Besides, the nHill in assay [4] is -17; in assay [6] it was -1.16; in assay [8], 0.89. In addition, the EC50 in assay [5] was 10 µM; in [10] it was 1.28 µM.
As for `C[C@]12CC[C@@H](O)C[C@H]1CC[C@@H]1[C@@H]2CC[C@]23C(=O)C=CC[C@H]2CC[C@@H]13`, the Ratio in assay [1] was 21.4; in assay [2], 1.36; in assay [7], 3.15; in assay [9], 0.2. In addition, the IC50 in [3] was 0.105 µM. The nHill was -18.6 in assay [4], -4.97 in assay [6] and 0.9 in assay [8]. Besides, the EC50 in assay [5] came out at 1 µM; in assay [10], 0.4 µM.
With `CC(=O)[C@H]1CC[C@H]2[C@@H]3CC[C@H]4C[C@H](O)CC[C@]4(C)[C@H]3CC[C@]12C` [BREXANOLONE], the Ratio in assay [1] amounted to 9.65; in assay [2], 1.26; in assay [7], 3.89; in assay [9], 0.37. Besides, the nHill is -7.5 in [4], -1.83 in assay [6] and 0.89 in assay [8]. Moreover, the EC50 in assay [5] came out at 5.5 µM; in [10], 0.42 µM.
For `CC(=O)[C@H]1CC[C@H]2[C@@H]3CC[C@@H]4C[C@H](O)CC[C@]4(C)[C@H]3CC[C@]12C` [ELTANOLONE], the Ratio stood at 9.77 in [1], 1.2 in assay [2], 2.82 in assay [7] and 0.06 in assay [9]. Also, the nHill in [4] is -6.93; in [6], -1.54; in [8] it was 0.57. In addition, the EC50 in assay [5] was found to be 0.3 µM; in assay [10], 0.063 µM.
With `C[C@]12CC[C@@H](O)C[C@H]1CC[C@@H]1[C@@H]2CC[C@]23C(=O)CCCC2CC[C@@H]13` (stereo partly drawn), the Ratio worked out at 10.4 in assay [1], 1.26 in assay [2], 3.45 in [7] and 0.04 in assay [9]. Also, in assay [3], the IC50 came to 0.329 µM. In addition, the nHill in [4] was -18.2; in [6], -4.97; in assay [8], 0.95. For the same compound, the EC50 came out at 0.89 µM in [5] and 0.04 µM in assay [10].
Turning to `C[C@]12CC[C@@H](O)C[C@@H]1CC[C@@H]1[C@@H]2CC[C@]23C(=O)CCCC2CC[C@@H]13` (stereo partly drawn), the Ratio in assay [1] was determined as 10.7; in assay [2], 1.22; in assay [7] it was 3.05; in assay [9], 0.39. Moreover, the IC50 in [3] is 0.301 µM. The nHill in assay [4] is -36.5; in assay [6], -1.75; in assay [8], 1.01. Also, the EC50 worked out at 1.73 µM in assay [5] and 0.32 µM in assay [10].
Regarding `C[C@]12CC[C@@H](O)C[C@H]1CC[C@H]1[C@@H]3CCC4CCC(=O)C[C@@]43CC[C@@H]12` (stereo partly drawn), the Ratio in assay [1] amounted to 3.17; in assay [2], 0.97; in assay [7], 1.03; in assay [9] it was 0.01. In [3], this compound registered an IC50 of 0.899 µM. Moreover, the nHill in [4] is -17.5; in assay [6], -3.02; in [8], 0.89. The EC50 in assay [5] was determined as 3.55 µM; in assay [10], 1.44 µM.
Consider `C[C@]12CC[C@@H](O)C[C@H]1CC[C@H]1[C@@H]3CCC4C(=O)CCC[C@@]43CC[C@@H]12` (stereo partly drawn), for which the Ratio in assay [1] is 1.51; in [2] it was 0.93; in [7], 1.12; in [9], -0.25. Also, the IC50 in assay [3] amounted to 1.78 µM. For the same compound, the nHill is -33.5 in assay [4], -1.23 in assay [6] and 1.36 in assay [8]. The EC50 in assay [5] amounted to 5.48 µM; in [10], 0.94 µM.
With `C[C@]12CC[C@@H](O)C[C@@H]1CC[C@@H]1[C@@H]2CC[C@]23C(=O)C=CC[C@H]2CC[C@@H]13`, the Ratio in [1] worked out at 9.45; in assay [2] it was 1.98; in [7] it was 8.33; in assay [9], 0.07. The compound also had an IC50 in assay [3] of 0.197 µM. Also, the nHill in [4] is -24.2; in assay [8] it was 1.03. For the same compound, the results for the EC50 in assay [5] and in assay [10] were 2.66 µM and 1.2 µM, respectively.
As to `C[C@]12CC[C@@H](O)C[C@H]1CC[C@@H]1[C@@H]2CC[C@]23C=CC(=O)C[C@H]2CC[C@@H]13`, the Ratio in assay [1] came out at 4.44; in assay [2], 1.87; in assay [7], 1.8; in [9], 0.26. In assay [3], this compound yielded an IC50 of 4.75 µM. Also, the nHill was -33.5 in assay [4], -1.5 in assay [6] and 0.95 in assay [8]. Moreover, the EC50 in [5] came out at 5.48 µM; in assay [10], 0.56 µM.
For the compound `C[C@]12CC[C@@H](O)C[C@H]1CC[C@H]1C3CCC4C(=O)C=CC[C@@]43CC[C@@H]12` (single isomer, unassigned), the Ratio in assay [1] is 2.34; in [2], 1.07; in assay [7], 1.17; in assay [9] it was 0.11. For the same compound, the IC50 in [3] was found to be 1.57 µM. Also, the nHill was -19.8 in [4], -1.59 in assay [6] and 1.15 in assay [8]. The values for the EC50 in [5] and in [10] were 8.95 µM and 2.56 µM, respectively.
In the case of `C[C@]12CC[C@@H](O)C[C@H]1CC[C@H]1[C@@H]3CCC4C=CC(=O)C[C@@]43CC[C@@H]12` (stereo partly drawn), the Ratio in assay [1] was 4.5; in [2] it was 1.07; in [7], 1.83; in assay [9], -0.02. Also, the IC50 in assay [3] came to 0.268 µM. Besides, the nHill in assay [4] was -22.1; in [6] it was -16.6; in assay [8], 0.64. Further, the EC50 is 2.72 µM in [5] and 1.05 µM in assay [10].
With `C[C@]12CC[C@@H](O)C[C@@H]1CC[C@H]1[C@@H]3CCC4CC(=O)CC[C@@]43CC[C@@H]12` (stereo partly drawn), the Ratio in assay [1] stood at 2.93; in [2], 1.3; in [7] it was 1.61; in assay [9], 0.06. This compound displayed a half-inhibitory concentration (IC50) in assay [3] of 1.44 µM. Besides, the nHill in assay [6] is -2.02; in assay [8] it was 0.95. The EC50 in [10] is 2.37 µM.
On to `C[C@]12CC[C@@H](O)C[C@@H]1CC[C@H]1C3CCC4C(=O)C=CC[C@@]43CC[C@@H]12` (single isomer, unassigned), for which the Ratio stood at 9.07 in assay [1], 1.49 in assay [2], 5.87 in assay [7] and 0.72 in assay [9]. In assay [3], the 50% inhibitory concentration (IC50) is 0.373 µM. Besides, the figures for the nHill in assay [6] and in assay [8] were -2.79 and 1.17, respectively. Further, in assay [10], the EC50 turned out to be 3.38 µM.

(Values after ChEMBL document CHEMBL1145917, “Neurosteroid analogues. 9. Conformationally constrained pregnanes: structure-activity studies of 13,24-cyclo-18,21-dinorcholane analogues of the GABA modulatory and anesthetic steroids (3alpha,5alpha)- and (3alpha,5beta)-3-hydroxypregnan-20-one” (J Med Chem, 2003).)
